Reference: ChEMBL document CHEMBL1139435, “Beta-oxygenated analogues of the 5-HT2A serotonin receptor agonist 1-(4-bromo-2,5-dimethoxyphenyl)-2-aminopropane” (J Med Chem, 2004)

Tests used:
[1] = molecular target: 5-hydroxytryptamine receptor 2A (Rattus norvegicus) (UniProt P14842); assay: Efficacy as 5-HT2A receptor-mediated intracellular calcium [Ca2+] mobilization in rat A7r5 cells; assay type: functional, cell-based
Summary of the method: (§1)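 Rat A7r5 vascular smooth muscle cells grown in DMEM/10% FBS, seeded at 20 000 cells/well, cultured 2 days. Loaded with calcium dye in HBSS/20 mM HEPES/2.5 mM probenecid pH 7.4 for 1 h at 23 °C. Response is peak minus basal fluorescence, expressed as % of maximal 5-HT response.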

[2] = molecular target: T1, 5-hydroxytryptamine receptor 2A (Rattus norvegicus, UniProt P14842); assay: Serotonin 5-HT2A receptor-mediated intracellular calcium [Ca2+] mobilization in rat A7r5 cells; assay type: functional, cell-based; summary of the method: as §1
T1 sequence (P14842 whole entry): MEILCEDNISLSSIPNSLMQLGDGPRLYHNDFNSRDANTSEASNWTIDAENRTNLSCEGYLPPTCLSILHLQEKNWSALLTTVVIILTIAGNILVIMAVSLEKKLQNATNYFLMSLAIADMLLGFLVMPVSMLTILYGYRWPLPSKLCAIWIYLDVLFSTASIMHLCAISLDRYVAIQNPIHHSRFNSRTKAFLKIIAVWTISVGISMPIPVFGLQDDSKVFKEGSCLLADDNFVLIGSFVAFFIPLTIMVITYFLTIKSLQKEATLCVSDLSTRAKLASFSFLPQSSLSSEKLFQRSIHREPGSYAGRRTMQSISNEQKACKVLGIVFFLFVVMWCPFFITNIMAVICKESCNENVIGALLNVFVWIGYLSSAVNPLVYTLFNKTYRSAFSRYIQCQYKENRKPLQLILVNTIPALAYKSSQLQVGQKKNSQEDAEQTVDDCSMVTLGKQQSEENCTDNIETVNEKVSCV

[3] = molecular target: T1, 5-hydroxytryptamine receptor 2A; assay: Binding affinity for 5-HT2A serotonin receptor
Summary of the method: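 Incubated 1 h at 23 °C. Nonspecific binding defined with methiothepin (10 µM final). Ended by vacuum filtration over GF/B filters presoaked in 0.3% polyethyleneimine, washed with ice-cold buffer. Bound counts read by scintillation. IC50 for displacing labelled DOI binding.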

Monkey [4] = assay: Percent reduction of intraocular pressure after 6 hours following topical ocular administration to normal eye conscious cynomolgus monkeys; assay type: functional, Cercopithecidae
Summary of the method: (§2)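 Conscious cynomolgus monkeys dosed topically in the eye with 300 µg in phosphate-buffered saline, pH 7.4. Vehicle was given to test eyes of five or six further animals. IOP measured at baseline and at 1, 3 and 6 h. Values are % reduction from baseline.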

Monkey [5] = assay: Percent reduction of intraocular pressure after 1 hour following topical ocular administration to normal eye conscious cynomolgus monkeys; assay type: functional, Cercopithecidae; summary of the method: as §2
Monkey [6] = assay: Percent reduction of intraocular pressure after 3 hours following topical ocular administration to normal eye conscious cynomolgus monkeys; assay type: functional, Cercopithecidae; summary of the method: as §2

Sequence of 5-hydroxytryptamine receptor 2A (Rattus norvegicus) (P14842 whole entry): as above

Compound | Efficacy [1] | EC50 [2] | Ki [3] | Reduction (Monkey [4]) | Reduction (Monkey [5]) | Reduction (Monkey [6])
COc1cc([C@@H](O)[C@H](C)N)c(OC)cc1Br | 22% | 840 nM | 1.1 nM |  |  | 
COc1cc(C(O)CN)c(OC)cc1Br (stereo not given) | 8% |  | 2.1 nM |  |  | 
COc1cc([C@H](O)[C@@H](C)N)c(OC)cc1Br | 20% |  | 9.2 nM |  |  | 
COc1ccc(OC)c(C[C@@H](C)N)c1 | 34% | 740 nM | 9.2 nM |  |  | 
CC[C@H](N)[C@H](O)c1cc(OC)c(Br)cc1OC | 5% |  | 20.3 nM |  |  | 
COc1cc(CC(C)N)c(OC)cc1Br (stereo not given) | 38% |  |  |  |  | 
COc1cc([C@H](OC)[C@H](C)N)c(OC)cc1Br | 31% | 1410 nM | 6 nM |  |  | 
COc1cc([C@@H](O)[C@@H](C)N)c(OC)cc1Br | 50% | 100 nM | 0.5 nM | 22.1% | 10.7% | 19%
COc1cc(C[C@@H](C)N)c(OC)cc1I |  |  |  | 34.4% | 15.2% | 31%
COc1cc(C2CNCCO2)c(OC)cc1Br (stereo not given) | 4% |  | 20.6 nM |  |  | 
CCC(N)Cc1cc(OC)c(Br)cc1OC (stereo not given) | 15% |  | 7.6 nM |  |  | 
COc1cc([C@@H](OC)[C@@H](C)N)c(OC)cc1Br | 93% | 130 nM | 0.3 nM | 25.5% | 19% | 27.5%
COc1cc(C(CN)OC)c(OC)cc1Br (stereo not given) | 63% | 120 nM | 2 nM |  |  | 
COc1cc([C@H](O)[C@H](C)N)c(OC)cc1Br | 16% |  | 10 nM |  |  | 
